Source: ChEMBL document CHEMBL3421570, “Combinatorial Libraries As a Tool for the Discovery of Novel, Broad-Spectrum Antibacterial Agents Targeting the ESKAPE Pathogens” (J Med Chem, 2015)
Calls of active or inactive are those of the source. The rule behind the calls is not given here.

How the values were obtained:
Type in all cases: functional, organism-based
Enterococcus faecium = assay: Antimicrobial activity against Enterococcus faecium assessed as inhibition of microbial growth at 45 uM after 24 hrs
Procedure, shortened: (§1)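 Broth microdilution single-concentration read: overnight cultures diluted 1:1000, compound in DMF (≤2.0%) added, 37°C for 24 h, growth inhibition scored visually by lack of turbidity; triplicate. Gram-positives grown in TSB, Gram-negatives in LB.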

Staphylococcus aureus = assay: Antimicrobial activity against Staphylococcus aureus assessed as inhibition of microbial growth at 45 uM after 24 hrs; procedure, shortened: as §1
Klebsiella pneumoniae = assay: Antimicrobial activity against Klebsiella pneumoniae assessed as inhibition of microbial growth at 45 uM after 24 hrs; procedure, shortened: as §1
Acinetobacter baumannii = assay: Antimicrobial activity against Acinetobacter baumannii assessed as inhibition of microbial growth at 45 uM after 24 hrs; procedure, shortened: as §1
Pseudomonas aeruginosa = assay: Antimicrobial activity against Pseudomonas aeruginosa assessed as inhibition of microbial growth at 45 uM after 24 hrs; procedure, shortened: as §1
Enterobacter cloacae = assay: Antimicrobial activity against Enterobacter cloacae assessed as inhibition of microbial growth at 45 uM after 24 hrs; procedure, shortened: as §1

SMILES | growth inhibition (GI) (Enterococcus faecium) | growth inhibition (GI) (Staphylococcus aureus) | growth inhibition (GI) (Klebsiella pneumoniae) | growth inhibition (GI) (Acinetobacter baumannii) | growth inhibition (GI) (Pseudomonas aeruginosa) | growth inhibition (GI) (Enterobacter cloacae)
N=C1NC[C@H](CCCCN2C[C@H](CC3CCCCC3)N(CCc3ccc(-c4ccccc4)cc3)C2=N)N1CCCCC1CCCCC1 | Active | Active | Active | Active | Active | Active
N=C1NC[C@H](CCCCN2C[C@H](CC3CCCCC3)N(CCCCC3CCCCC3)C2=N)N1CCc1cccc(C(F)(F)F)c1 | Active | Active | Active | Active | Active | Active
CCCC[C@H]1CN(CCCC[C@H]2CNC(=N)N2CCCCC2CCCCC2)C(=N)N1CCc1ccc(-c2ccccc2)cc1 | Active | Active | Active | Active | Active | Active
N=C1NC[C@H](CCCCN2C[C@H](CC3CCCCC3)N(CCCCC3CCCCC3)C2=N)N1CCC12CC3CC(CC(C3)C1)C2 | Active | Active | Active | Active | Active | Active
N=C1NC[C@H](CCCCN2C[C@H](CC3CCCCC3)N(CCc3ccc(-c4ccccc4)cc3)C2=N)N1CCc1cccc(C(F)(F)F)c1 | Active | Active | Active | Active | Active | Active
N=C1NC[C@H](CCCCN2C[C@@H](Cc3cccc4ccccc34)N(CCCCC3CCCCC3)C2=N)N1CCC12CC3CC(CC(C3)C1)C2 | inactive | inactive | inactive | inactive | inactive | inactive
CCCCCCCN1C(=N)N(CCCC[C@H]2CNC(=N)N2CCC23CC4CC(CC(C4)C2)C3)C[C@@H]1CC1CCCCC1 | Active | Active | Active | Active | Active | Active
N=C1NC[C@H](CCCCN2C[C@H](CC3CCCCC3)N(CCCCC3CCCCC3)C2=N)N1CCCCC1CCCCC1 | Active | Active | Active | Active | Active | Active
CCCC[C@H]1CN(CCCC[C@H]2CNC(=N)N2CCc2cccc(C(F)(F)F)c2)C(=N)N1CCc1ccc(-c2ccccc2)cc1 | Active | Active | Active | Active | Active | Active
N=C1NC[C@H](CCCCN2C[C@@H](Cc3cccc4ccccc34)N(CCc3ccc(-c4ccccc4)cc3)C2=N)N1CCc1cccc(C(F)(F)F)c1 | Active | Active | Active | Active | Active | Active
N=C1NC[C@H](CCCCN2C[C@@H](Cc3cccc4ccccc34)N(CCCCC3CCCCC3)C2=N)N1CCCCC1CCCCC1 | Active | Active | Active | Active | Active | Active
CCCC[C@H]1CN(CCCC[C@H]2CNC(=N)N2CCC23CC4CC(CC(C4)C2)C3)C(=N)N1CCc1ccc(-c2ccccc2)cc1 | Active | Active | Active | Active | Active | Active
